Source: ChEMBL document CHEMBL4304816, “A Novel Biphenyl-based Chemotype of Retinoid X Receptor Ligands Enables Subtype and Heterodimer Preferences” (ACS Med Chem Lett, 2019)
Calls of active or inactive are those of the source. The calls are words filed in the database; no cut-off is given here.

How the values were obtained:
Assay type in all cases: cell-based
[1] = target: T1, Retinoic acid receptor RXR-alpha (Homo sapiens) (UniProt P19793); experiment: Agonist activity at Gal4-LBD fused RXRalpha (unknown origin) expressed in HEK293T cells at 10 uM after 14 to 16 hrs by dual-Glo luciferase assay
T1 sequence (whole entry): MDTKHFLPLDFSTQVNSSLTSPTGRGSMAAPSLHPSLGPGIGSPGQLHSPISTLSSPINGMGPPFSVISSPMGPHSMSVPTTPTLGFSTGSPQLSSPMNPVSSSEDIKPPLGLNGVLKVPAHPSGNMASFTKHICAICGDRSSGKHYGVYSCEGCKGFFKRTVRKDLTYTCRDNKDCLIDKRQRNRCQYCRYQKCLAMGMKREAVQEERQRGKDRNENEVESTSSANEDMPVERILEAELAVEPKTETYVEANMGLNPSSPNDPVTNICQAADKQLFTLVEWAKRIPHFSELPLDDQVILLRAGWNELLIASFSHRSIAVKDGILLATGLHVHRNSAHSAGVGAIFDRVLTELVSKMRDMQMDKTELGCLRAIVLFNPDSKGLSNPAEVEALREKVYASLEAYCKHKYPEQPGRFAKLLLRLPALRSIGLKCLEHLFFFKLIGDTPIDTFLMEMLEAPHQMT

[2] = target: T2, Retinoic acid receptor RXR-beta (Homo sapiens) (UniProt P28702); experiment: Agonist activity at Gal4-LBD fused RXRbeta (unknown origin) expressed in HEK293T cells at 10 uM after 14 to 16 hrs by dual-Glo luciferase assay
T2 sequence (whole entry): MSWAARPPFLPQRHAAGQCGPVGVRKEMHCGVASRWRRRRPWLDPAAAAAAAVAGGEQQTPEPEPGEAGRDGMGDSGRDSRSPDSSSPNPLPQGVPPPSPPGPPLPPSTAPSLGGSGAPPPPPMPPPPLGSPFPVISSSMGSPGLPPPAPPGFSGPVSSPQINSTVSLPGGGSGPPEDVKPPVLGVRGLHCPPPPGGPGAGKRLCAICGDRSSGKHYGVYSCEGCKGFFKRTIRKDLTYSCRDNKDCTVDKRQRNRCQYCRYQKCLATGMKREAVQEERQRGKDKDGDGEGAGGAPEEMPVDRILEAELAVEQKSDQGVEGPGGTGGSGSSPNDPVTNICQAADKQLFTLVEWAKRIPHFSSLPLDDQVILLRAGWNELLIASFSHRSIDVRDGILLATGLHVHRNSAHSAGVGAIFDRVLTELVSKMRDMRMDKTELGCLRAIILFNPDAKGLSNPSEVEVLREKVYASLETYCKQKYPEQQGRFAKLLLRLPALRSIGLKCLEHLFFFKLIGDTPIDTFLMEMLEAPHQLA

[3] = target: T3, Retinoic acid receptor RXR-gamma (Homo sapiens) (UniProt P48443); experiment: Agonist activity at Gal4-LBD fused RXRgamma (unknown origin) expressed in HEK293T cells at 10 uM after 14 to 16 hrs by dual-Glo luciferase assay
T3 sequence (whole entry): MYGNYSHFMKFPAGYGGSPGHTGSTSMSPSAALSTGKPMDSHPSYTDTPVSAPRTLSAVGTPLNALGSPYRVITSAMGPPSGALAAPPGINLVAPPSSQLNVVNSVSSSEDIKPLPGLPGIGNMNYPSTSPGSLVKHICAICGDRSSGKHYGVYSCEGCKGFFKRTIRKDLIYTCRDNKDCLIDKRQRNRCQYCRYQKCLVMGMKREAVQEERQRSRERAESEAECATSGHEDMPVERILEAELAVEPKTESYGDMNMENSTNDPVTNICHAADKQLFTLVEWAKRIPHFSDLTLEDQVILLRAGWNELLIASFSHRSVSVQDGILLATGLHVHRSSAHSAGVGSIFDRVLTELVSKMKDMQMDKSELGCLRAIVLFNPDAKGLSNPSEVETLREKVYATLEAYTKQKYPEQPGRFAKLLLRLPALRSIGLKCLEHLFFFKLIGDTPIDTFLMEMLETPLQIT

[4] = target: T4, Retinoic acid receptor RXR-alpha (Homo sapiens, UniProt P19793); experiment: Agonist activity at Gal4-LBD fused RXRalpha (unknown origin) expressed in HEK293T cells after 14 to 16 hrs by dual-Glo luciferase assay
T4 sequence (P19793 whole entry): T1 sequence (whole entry)
Procedure, shortened: (§1)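 Gal4-hybrid RXRα/β/γ reporter gene assays in HEK293T cells. Fold activation is the maximal fold activation versus 0.1% DMSO.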

[5] = target: T5, Retinoic acid receptor RXR-beta (Homo sapiens, UniProt P28702); experiment: Agonist activity at Gal4-LBD fused RXRbeta (unknown origin) expressed in HEK293T cells after 14 to 16 hrs by dual-Glo luciferase assay; procedure, shortened: as §1
T5 sequence (P28702 whole entry): T2 sequence (whole entry)

[6] = target: T6, Retinoic acid receptor RXR-gamma (Homo sapiens, UniProt P48443); experiment: Agonist activity at Gal4-LBD fused RXRgamma (unknown origin) expressed in HEK293T cells after 14 to 16 hrs by dual-Glo luciferase assay; procedure, shortened: as §1
T6 sequence (P48443 whole entry): T3 sequence (whole entry)

[7] = target: T1, Retinoic acid receptor RXR-alpha (Homo sapiens); experiment: Agonist activity at Gal4-LBD fused RXRalpha (unknown origin) expressed in HEK293T cells assessed as fold activation at 10 uM after 14 to 16 hrs by dual-Glo luciferase assay relative to untreated control; procedure, shortened: as §1
[8] = target: T2, Retinoic acid receptor RXR-beta (Homo sapiens); experiment: Agonist activity at Gal4-LBD fused RXRbeta (unknown origin) expressed in HEK293T cells assessed as fold activation at 10 uM after 14 to 16 hrs by dual-Glo luciferase assay relative to untreated control; procedure, shortened: as §1
[9] = target: T3, Retinoic acid receptor RXR-gamma (Homo sapiens); experiment: Agonist activity at Gal4-LBD fused RXRgamma (unknown origin) expressed in HEK293T cells assessed as fold activation at 10 uM after 14 to 16 hrs by dual-Glo luciferase assay relative to untreated control; procedure, shortened: as §1
[10] = target: T1, Retinoic acid receptor RXR-alpha (Homo sapiens); experiment: Agonist activity at Gal4-LBD fused RXRalpha (unknown origin) expressed in HEK293T cells assessed as fold activation after 14 to 16 hrs by dual-Glo luciferase assay relative to untreated control; procedure, shortened: as §1
[11] = target: T2, Retinoic acid receptor RXR-beta (Homo sapiens); experiment: Agonist activity at Gal4-LBD fused RXRbeta (unknown origin) expressed in HEK293T cells assessed as fold activation after 14 to 16 hrs by dual-Glo luciferase assay relative to untreated control; procedure, shortened: as §1
[12] = target: T3, Retinoic acid receptor RXR-gamma (Homo sapiens); experiment: Agonist activity at Gal4-LBD fused RXRgamma (unknown origin) expressed in HEK293T cells assessed as fold activation after 14 to 16 hrs by dual-Glo luciferase assay relative to untreated control; procedure, shortened: as §1
[13] = target: T1, Retinoic acid receptor RXR-alpha (Homo sapiens); experiment: Agonist activity at Gal4-LBD fused RXRalpha (unknown origin) expressed in HEK293T cells at 30 uM after 14 to 16 hrs by dual-Glo luciferase assay
[14] = target: T2, Retinoic acid receptor RXR-beta (Homo sapiens); experiment: Agonist activity at Gal4-LBD fused RXRbeta (unknown origin) expressed in HEK293T cells at 30 uM after 14 to 16 hrs by dual-Glo luciferase assay
[15] = target: T3, Retinoic acid receptor RXR-gamma (Homo sapiens); experiment: Agonist activity at Gal4-LBD fused RXRgamma (unknown origin) expressed in HEK293T cells at 30 uM after 14 to 16 hrs by dual-Glo luciferase assay
[16] = target: T3, Retinoic acid receptor RXR-gamma (Homo sapiens); experiment: Agonist activity at Gal4-LBD fused RXRgamma (unknown origin) expressed in HEK293T cells at 20 uM after 14 to 16 hrs by dual-Glo luciferase assay
[17] = target: T1, Retinoic acid receptor RXR-alpha (Homo sapiens); experiment: Agonist activity at Gal4-LBD fused RXRalpha (unknown origin) expressed in HEK293T cells assessed as fold activation at 30 uM after 14 to 16 hrs by dual-Glo luciferase assay relative to untreated control; procedure, shortened: as §1
[18] = target: T2, Retinoic acid receptor RXR-beta (Homo sapiens); experiment: Agonist activity at Gal4-LBD fused RXRbeta (unknown origin) expressed in HEK293T cells assessed as fold activation at 30 uM after 14 to 16 hrs by dual-Glo luciferase assay relative to untreated control; procedure, shortened: as §1
[19] = target: T3, Retinoic acid receptor RXR-gamma (Homo sapiens); experiment: Agonist activity at Gal4-LBD fused RXRgamma (unknown origin) expressed in HEK293T cells assessed as fold activation at 30 uM after 14 to 16 hrs by dual-Glo luciferase assay relative to untreated control; procedure, shortened: as §1

Row | Compound | Activity [1] | Activity [2] | Activity [3] | EC50 [4] [µM] | EC50 [5] [µM] | fold change (FC) [10] | fold change (FC) [11] | Activity [15] | other results
1 | CC(C)(C)c1cc(-c2ccc(C(=O)O)cn2)cc(C(C)(C)C)c1 | inactive | inactive | inactive | – | – | – | – | – | –
2 | O=C(O)c1ccc(-c2cc(C(F)(F)F)cc(C(F)(F)F)c2)cc1 | – | – | – | 3.1 | 3.7 | 50 | 122 | – | EC50 [6]: 12.5 µM; fold change (FC) [7]: 48; fold change (FC) [8]: 120; fold change (FC) [9]: 10; fold change (FC) [12]: 25
3 | COc1cccc(-c2ccc(C(=O)O)cc2)c1 | – | – | – | – | – | – | – | inactive | Activity [13]: inactive; Activity [14]: inactive
4 | CCOc1cccc(-c2ccc(C(=O)O)cc2)c1 | – | – | – | 22.5 | 30 | 11 | 11 | inactive | –
5 | CC(C)(C)c1cc(-c2ccc(C(=O)O)nc2)cc(C(C)(C)C)c1 | inactive | inactive | inactive | – | – | – | – | – | –
6 | CCc1cc(CC)cc(-c2ccc(C(=O)O)cc2)c1 | – | – | – | 3.4 | 6.7 | 11 | 33 | – | Activity [16]: inactive
7 | CC(C)c1cccc(-c2ccc(C(=O)O)cc2)c1 | – | – | – | 14.3 | 16.2 | 28 | 65 | – | EC50 [6]: 11.6 µM; fold change (FC) [12]: 2.7
8 | CC(C)(C)c1cc(-c2cccc(C(=O)O)c2)cc(C(C)(C)C)c1 | – | – | inactive | 3.7 | 3.1 | 31 | 84 | – | fold change (FC) [7]: 32; fold change (FC) [8]: 82; fold change (FC) [9]: 4
9 | Cc1cc(C(=O)O)ccc1-c1cc(C(C)(C)C)cc(C(C)(C)C)c1 | inactive | inactive | inactive | – | – | – | – | – | –
10 | Cc1cc(C)cc(-c2ccc(C(=O)O)cc2)c1 | – | – | – | 9.6 | 18.6 | 26 | 97 | inactive | fold change (FC) [17]: 25; fold change (FC) [18]: 74; fold change (FC) [19]: 2
